Source: PubChem BioAssay (several laboratories)
A selection: hits, their analogues and other compounds. The true share with any hit is near 5.7%.
Calb FLC: affects C. albicans growth with fluconazole. C. albicans CaCi-2 (fluconazole-resistant clinical isolate) + fluconazole, Alamar Blue growth, 48 h. growth inhibition, % (concentration not given with the values). hit rate 0.57% among 300,000. AID 1979;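 active = growth inhibition above about 58% in most replicates, limit read from the data, passing the limit was not always enough; inconclusive = exactly half the replicates above a set limit; inactive = most replicates below a set limit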;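 also: all wells also contain fluconazole at 8 µg/ml as a sub-toxic cotreatment; 0% = median of DMSO wells and 100% = median of geldanamycin control wells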
Beta cell apopt: blocks beta cell apoptosis | hit rate 0.8% among 300,000 | INS-1E cytokine-induced death, ATP luminescence, 48 h; percent of positive-control rescue, neutral wells zero | protection from apoptosis, % (no concentration beside the values) | AID 435005;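 active = Every replicate reaches about 75%, or at least half do and their mean reaches it too, limit read from the data; inconclusive = At least half of replicates reach the limit but their mean does not; inactive = Under half of replicates reach the limit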;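 also: 0% = cytokine-treated negative control wells and 100% = positive control rescue; higher means more ATP so stronger rescue from cytokine killing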
Mdm2-MdmX inh: inhibitors of human Mdm2/MdmX interaction. O15151+Q00987. SaOS-2 split-luciferase Mdm2/MdmX complementation, luminescence. inhibition, % at 8 µM. hit rate 3% among 330,000;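 active = inhibition of at least 50% at 8 µM in the primary screen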
T cruzi repl: T. cruzi replication inhibition; T. cruzi beta-gal in NIH3T3, luminescence, 90 h; inhibition, % (test concentration not listed); hit rate 1.4% among 300,000;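 active = mean inhibition across valid replicates above about 55%, limit read from the data; inconclusive = mean below that limit but half or more replicates reach it; inactive = mean below it, under half of replicates reach it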;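 also: signal also drops with host cell toxicity which is not excluded here; 0% = plate median of DMSO wells and 100% = zero luminescence signal; higher percent means less beta-gal luminescence so fewer parasites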
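Incubation – ≥90 h infection period, 3 h prior cell attachment · System – NIH/3T3 fibroblasts plus reporter T. cruzi · Doses – compound pinned at 50 nL/well, DMSO · Read-out basis – percent inhibition of parasite-derived β-gal signal · Signal – luminescent β-galactosidase signal after 60 min lysis · Also added – 5000 T. cruzi trypomastigotes/well · Medium – Low-serum DMEM with 2% FBS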
SKKanGAS inh: SKKanGAS growth inhibition. S. pyogenes SKKanGAS, kanamycin growth, BacTiter-Glo, 6 h. hit rate 1.3% among 300,000. inhibition, % at 7.5 µM;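 active = mean replicate score, as percent of positive control median, at least 50; inconclusive = mean below 50 but one replicate at or above 50; inactive = mean and every replicate below 50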;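 also: strain carries kanamycin resistance gene driven by streptokinase promoter and grows in 40 µg/ml kanamycin; loss of luminescence reflects streptokinase promoter inhibition or plain growth inhibition; 0% = median of DMSO wells and 100% = positive control at its reference dose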
CSC inhib: cancer stem cell inhibition; inhibition, % at 7.5 µM; AID 2717; hit rate 1.1% among 300,000; cancer stem cell-like cells viability, luminescence; in the data active = inhibition above about 75%; inconclusive = no clear call, values can overlap the other calls; tested in HMLE shEcad cells
Mdm2-MdmX conf: human Mdm2/MdmX binding inhibition, confirmed; shares compounds with Mdm2-MdmX inh; luminescent assay; inhibition, % at 8 µM; hit rate 55% among 10,000; in the data active = inhibition above about 40%
FLuc counter: counter-screen for Mdm2/MdmX inhibitors: full-length luciferase. shares compounds with Mdm2-MdmX inh. SaOS-2 full-length luciferase counterscreen, luminescence. inhibition, % at 8 µM. hit rate 77% among 6,200;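 active = mean inhibition at 8 µM reaching about 37%, which flags the compound as non-specific, limit read from the data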;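 also: p53-null SaOS-2 cells with luciferase driven by a doxycycline-inducible promoter; compound on cells about two nights before reading with doxycycline added after day one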
Starred values were filed as active, the others as inactive; ? = inconclusive; . = not tested or not shown.

SMILES | Calb FLC | Beta cell apopt | Mdm2-MdmX inh | T cruzi repl | SKKanGAS inh | CSC inhib | Mdm2-MdmX conf | others
CCOc1ccc(C(=O)NC(=S)Nc2ncccc2C)cc1[N+](=O)[O-] | -9 | 2 | 78* | -8 | -6 | -8 | 8
Cc1ccccc1C(=O)Oc1ccc(-c2csnn2)cc1 | 1 | 3 | -5 | -19 | 3 | -7 | .
O=[N+]([O-])c1ccc(Sc2nnnn2-c2ccccc2)nc1 | -1 | . | 61* | 36 | -6 | . | 47* | FLuc counter=79*
CCOc1ccc(C(C)=O)cc1COc1cccnc1[N+](=O)[O-] | 5 | -6 | 58* | -1 | -4 | 41 | 57* | FLuc counter=45*
CC/C(=C\C1CCCCC1)C(NP(=O)(c1ccccc1)c1ccccc1)c1ccccc1 (stereo not drawn) | -1 | 6 | 55* | 44 | 101* | 126* | 15
Cc1nc(NC(=O)/C=C/c2ccccc2)n[nH]1 | -2 | -37 | 56* | -48 | 0 | 45 | 40* | FLuc counter=33
Brc1ccccc1-c1nnc2sc(-c3ccc4c(c3)OCCO4)nn12 | 62 | 9 | 51* | -9 | 8 | 52 | 62* | FLuc counter=61*
O=C(NNC(=O)c1cc(-c2ccc(Cl)cc2Cl)nc2ccccc12)Nc1ccccc1 | 8 | 7 | 64* | 7 | 74* | -11 | 38
COc1ccccc1CNC(=O)c1ccc(NC(=O)CC2SC(N3CCCC3)=NC2=O)cc1 (stereo not drawn) | . | 3 | -4 | . | . | -23 | .
COc1ccc(-c2nc(N)nc(C)c2Oc2ccccc2Br)c(O)c1 | . | -11 | 67* | . | . | 83* | 65* | FLuc counter=53*
COc1ccc(/C(C)=N/NC(=O)c2nnn(-c3nonc3N)c2-c2ccccc2)cc1 | 10 | -4 | 61* | -4 | 2 | . | 9
COc1ccc(C(=O)Nn2c(SCC(=O)NC3CCCCC3)nc3ccccc3c2=O)cc1 | -47 | . | 18 | -10 | 6 | 18 | .
Cc1ccc(C2(CCNCc3ccc(N(C)C)cc3)CCOC(C(C)C)C2)cc1 (stereo not drawn) | 10 | 19 | 93* | 48 | -3 | 13 | 23
CN1/C(=C/C(=O)C2CC2)C(C)(C)c2ccccc21 | 0 | 21 | 5 | . | 6 | -3 | .
OCCN1CCN(CC(O)COc2ccc(Cl)cc2)CC1 (stereo not drawn) | -7 | 3 | 7 | 3 | -7 | -10 | .
CCCC1=NN(C(=O)C(=O)Nc2ccc(Br)cc2)C(O)(C(F)(F)F)C1 (stereo not drawn) | 3 | 14 | 23 | 0 | 16 | 41 | .
CNC(=O)Cn1nc(C)c(S(=O)(=O)N2CCOCC2)c1C | . | -1 | 27 | . | . | -12 | .
CNC(=O)c1c(NC(=O)c2ccc(S(=O)(=O)N(C)c3ccccc3)cc2)sc2c1CCN(C(C)C)C2 | -3 | -4 | 9 | 29 | 7 | 42 | .
O=C1CC(C(=O)NC2CCCCC2)C2(CCCCC2)O1 (stereo not drawn) | 4 | -9 | 3 | -10 | -8 | -2 | .
CCCn1c(N)c(C(=O)COc2ccc(Br)cc2F)c(=O)n(C)c1=O | -1 | 0 | 28 | 13 | 6 | -1 | .
O=C1CC(c2ccccc2Br)c2cc3c(cc2N1)CCC3 (stereo not drawn) | -9 | 4 | 58* | -19 | -1 | 67 | 62* | FLuc counter=56*
O=C(Cc1csc(Nc2nc(=S)[nH]c3ccccc23)n1)N1CCN(c2cccc(C(F)(F)F)c2)CC1 | 7 | -3 | 69* | -3 | 13 | 70 | 15
O=C(O)c1ccc2oc(=O)c(S(=O)(=O)c3ccc(F)cc3)cc2c1 | -5 | 1 | -15 | -1 | 1 | -17 | .
CCCCOC(=O)CSc1nc(N)c(C#N)c(-c2ccc(OCC)cc2)c1C#N | 9 | -3 | -3 | 8 | -2 | 14 | .
Cc1nc2scc(-c3ccccc3)c2c(=O)n1N=C1C=CC(=O)C=C1 | 22 | . | 70* | 67* | 9 | . | 42* | FLuc counter=13
Cc1cc(OCC(O)CN(C)C(=O)C(C)Oc2ccccc2)ccc1Cl (stereo not drawn) | 8 | -3 | -6 | 4 | -2 | -8 | .
